An excerpt weighted towards active compounds, which were near 3.8% of everything screened.
KCNK3 block = human KCNK3 channel inhibition, primary screen; CHO-KCNK3 thallium flux, FluxOR fluorescence; hits give low values; B-score at 10 µM; O14649; 340,000 compounds, 0.84% hits;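 active means B-score under library mean minus 4 SD, starting fluorescence ratio at most library mean plus 5 SD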;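 further: more negative B-score means stronger inhibition of thallium flux through KCNK3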
Kir21 inh = Kir2.1 (mouse) channel inhibition. P35561. HEK293-Kir2.1, FluxOR thallium flux fluorescence; hits give low values. B-score at 10 µM. 310,000 compounds, 0.85% hits. AID 1672;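 active means fluorescence ratio B-score at or below minus 3 SD of library scores, with starting-brightness B-score within 2 SD, cut at about -4.2 in these data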;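 further: channel flux triggered by added potassium and thallium sulfate stimulus; B-score of peak minus minimum fluorescence over baseline after thallium stimulus; more negative B-score means stronger Kir2.1 block with less thallium influx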
Target sequence (P35561 whole entry, looked up): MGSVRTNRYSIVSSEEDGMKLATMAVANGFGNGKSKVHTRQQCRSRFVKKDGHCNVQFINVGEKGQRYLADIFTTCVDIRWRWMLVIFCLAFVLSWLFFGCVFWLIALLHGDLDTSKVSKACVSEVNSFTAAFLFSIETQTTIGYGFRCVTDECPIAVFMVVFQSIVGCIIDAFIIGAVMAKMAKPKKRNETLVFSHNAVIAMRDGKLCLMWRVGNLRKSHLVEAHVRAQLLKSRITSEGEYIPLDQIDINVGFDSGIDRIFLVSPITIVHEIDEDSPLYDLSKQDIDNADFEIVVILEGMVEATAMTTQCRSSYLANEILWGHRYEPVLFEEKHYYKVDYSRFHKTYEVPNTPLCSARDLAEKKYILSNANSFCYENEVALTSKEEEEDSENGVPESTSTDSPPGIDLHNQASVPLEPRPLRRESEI
KCNK9 inh = inhibitors of human KCNK9 two-pore domain potassium channel. Q9NPC2. HEK293 KCNK9, FluxOR thallium flux fluorescence; hits give low values. B-score at 10 µM. 310,000 compounds, 1.2% hits;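 active means ratio B-score over 3 SD below the library mean, with starting fluorescence within 5 SD of its mean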;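 further: negative B-score means less thallium flux so channel inhibition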
hERG protect = shields human hERG channel from block by proarrhythmic agents | Q12809 | CHO-hERG, FluxOR thallium flux, dofetilide IC70 present | activation (rescue from dofetilide block), less the hit threshold, % at 10 µM | 310,000 compounds, 0.51% hits | AID 1511;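 active means activation above the mean of controls blocked by dofetilide plus 5 SD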;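 further: thallium influx through hERG after potassium depolarization seen as dye fluorescence rise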
KCNQ1 inh = inhibitors of human KCNQ1 potassium channel. 310,000 compounds, 1.3% hits. B-score at 10 µM. AID 2642. CHO-K1 KCNQ1, FluxOR thallium flux fluorescence; hits give high values;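 active means compounds whose thallium flux B-score, printed positive for inhibition, exceeds three library SD while starting fluorescence stays within three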;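 further: channel opened by potassium depolarization with thallium stimulus after 20 min compound exposure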
KCNQ1 act = potentiates or activates the human KCNQ1 potassium channel | P51787 | CHO-K1 KCNQ1, thallium flux FluxOR fluorescence; hits give high values | B-score at 10 µM | 310,000 compounds, 0.35% hits | AID 2648;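 active means fluorescence ratio B-score, a plate-corrected score, at least three library SD, with initial intensity B-score within 5 SD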
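Material: CHO-K1 cells stably expressing KCNQ1. Medium: assay buffer for compound exposure, DMSO matched across wells. Reagent: K+/Tl+ depolarizing stimulus. Compound dosing: single-concentration screen. Times: 37 °C overnight plating, 90-min dark dye load, 20-min compound pretreatment. Technique: FluxOR Tl+ flux fluorescence.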
KCNK9 block conf = human KCNK9 inhibitor confirmation | shares compounds with KCNK9 inh | HEK293 KCNK9 cells, FluxOR thallium flux fluorescence | inhibition, % at 10 µM | 4,900 compounds, 43% hits;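 active means thallium signal inhibited by more than 5 SD of the compound-free buffer control wells, on both duplicate plates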
Kir2-1 spec = selectivity of KCNK9 modulators against mouse Kir2.1 | shares compounds with KCNK9 inh | 4,900 compounds, 4% hits | Kir2.1 cells, FluxOR thallium flux fluorescence | inhibition, % at 10 µM;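 active means thallium signal drop more than 5 SD beyond the mean of the no-compound control wells, seen in both duplicate plates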;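 further: signal is fluorescence rise after thallium addition divided by baseline fluorescence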
HEK293 Tl ctr = non-induced cell nonspecific activity of KCNK9 modulators | shares compounds with KCNK9 inh | non-induced KCNK9-HEK293, FluxOR thallium flux | inhibition, % at 10 µM | 4,900 compounds, 40% hits | AID 492997;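 active means thallium signal drop beyond 5 SD of the untreated control mean, on both duplicate plates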
A number is an active result.

CCOc1ccccc1NC(=O)N1CCC(C(=O)c2ccc(F)cc2)CC1 was read as KCNK3 block inactive, Kir21 inh inactive, KCNK9 inh -10, hERG protect inactive, KCNQ1 inh inactive, KCNQ1 act inactive, KCNK9 block conf 41.5%, Kir2-1 spec inactive and HEK293 Tl ctr 36.5%.
Screening COc1ccccc1CNC(=O)CCCN1C(=O)COc2ccc(C)cc21 returned KCNK3 block inactive, Kir21 inh inactive, KCNK9 inh inactive, hERG protect inactive, KCNQ1 inh inactive, KCNQ1 act inactive, KCNK9 block conf inactive, Kir2-1 spec inactive and HEK293 Tl ctr inactive.
`Cc1ccc(S(=O)(=O)N2CCN(C3CC(=O)N(CCc4ccccc4)C3=O)CC2)cc1C` (stereo not given) gave KCNK3 block inactive, Kir21 inh inactive, KCNK9 inh inactive, hERG protect inactive, KCNQ1 inh inactive, KCNQ1 act inactive, KCNK9 block conf inactive, Kir2-1 spec inactive and HEK293 Tl ctr inactive.
Screening Cn1cc(/C=N/n2cnc3scc(-c4ccccc4)c3c2=O)c2ccccc21 returned KCNK3 block inactive, Kir21 inh inactive, KCNK9 inh inactive, hERG protect inactive, KCNQ1 inh inactive, KCNQ1 act inactive, KCNK9 block conf inactive, Kir2-1 spec inactive and HEK293 Tl ctr inactive.
Screening COc1cccc(/C=N/N2C(=O)CSC2=S)c1O returned KCNK3 block inactive, Kir21 inh inactive, KCNK9 inh inactive, hERG protect inactive, KCNQ1 inh inactive and KCNQ1 act inactive.
Screening CCOc1ccccc1CNC(=O)CCc1cn(CC)c2ccccc12 returned KCNK3 block inactive, Kir21 inh -5.92, KCNK9 inh inactive, hERG protect inactive, KCNQ1 inh inactive, KCNQ1 act inactive, KCNK9 block conf inactive, Kir2-1 spec inactive and HEK293 Tl ctr inactive.
O=C(CCCN1C(=O)C(c2ccccc2)Oc2cccnc21)NCc1ccccc1F (stereo not given) was read as KCNK3 block inactive, Kir21 inh inactive, KCNK9 inh inactive, hERG protect inactive, KCNQ1 inh inactive and KCNQ1 act inactive.
Screening O=C(/C=C/c1cccs1)c1cc(Br)ccc1OC(=O)N1CCOCC1 returned KCNK3 block inactive, Kir21 inh inactive, KCNK9 inh -9.75, hERG protect inactive, KCNQ1 inh inactive, KCNQ1 act inactive, KCNK9 block conf 29.5%, Kir2-1 spec inactive and HEK293 Tl ctr 23.0%.
`Cc1cc(N/N=C/c2ccc(Cl)cc2Cl)nc(NCc2ccccc2)n1` gave KCNK3 block inactive, Kir21 inh inactive, KCNK9 inh inactive, hERG protect inactive, KCNQ1 inh inactive, KCNQ1 act inactive, KCNK9 block conf inactive, Kir2-1 spec inactive and HEK293 Tl ctr inactive.
For Cc1cc2c(cc1S(=O)(=O)N1CCN(c3cccc(C)c3C)CC1)OCCN2C the results were KCNK3 block inactive, Kir21 inh inactive, KCNK9 inh inactive, hERG protect inactive, KCNQ1 inh inactive, KCNQ1 act inactive, KCNK9 block conf inactive, Kir2-1 spec inactive and HEK293 Tl ctr inactive.
For CCC(C)C(=O)Nc1ccc(S(=O)(=O)N2CCCC2)cc1 (stereo not given) the results were KCNK3 block inactive, Kir21 inh inactive, KCNK9 inh inactive, hERG protect inactive, KCNQ1 inh inactive and KCNQ1 act inactive.
c1ccc(CCSc2nccn2-c2ccccc2)cc1 was read as KCNK3 block inactive, Kir21 inh inactive, KCNK9 inh inactive, hERG protect inactive, KCNQ1 inh inactive and KCNQ1 act inactive.
`COC(=O)c1c(NC(NC(=O)C(C)C)C(Cl)(Cl)Cl)sc2c1CCCC2` (stereo not given) gave KCNK3 block inactive, Kir21 inh inactive, KCNK9 inh inactive, hERG protect inactive, KCNQ1 inh inactive and KCNQ1 act inactive.
For N#Cc1ccc(C(=O)OCC(=O)N2CCOCC2)cc1 the results were KCNK3 block inactive, Kir21 inh inactive, KCNK9 inh inactive, hERG protect inactive, KCNQ1 inh inactive and KCNQ1 act inactive.
CCOc1cc(CNC(C)(C)CO)cc(Br)c1OCc1ccc(Cl)cc1Cl was read as KCNK3 block inactive, Kir21 inh -9.4, KCNK9 inh -8.7, hERG protect inactive, KCNQ1 inh inactive, KCNQ1 act inactive, KCNK9 block conf 55%, Kir2-1 spec 53% and HEK293 Tl ctr 34%.
`Cc1c(C(=O)Nc2ccc(Cl)cc2)c2ccccn2c1C(=O)c1ccc(F)cc1` gave KCNK3 block inactive, Kir21 inh inactive, KCNK9 inh inactive, hERG protect inactive, KCNQ1 inh inactive and KCNQ1 act inactive.
Screening COc1cccc(/C=N/NC(=O)c2nc(-c3ccccc3)cc(-c3ccccc3)n2)c1O returned KCNK3 block inactive, Kir21 inh inactive, KCNK9 inh -8.64, hERG protect inactive, KCNQ1 inh inactive, KCNQ1 act inactive, KCNK9 block conf inactive, Kir2-1 spec inactive and HEK293 Tl ctr inactive.
Screening O=C(c1ccc(Cl)c(S(=O)(=O)N2CCCCCC2)c1)N1CCCC(C(F)(F)F)C1 (stereo not given) returned KCNK3 block inactive, Kir21 inh inactive, KCNK9 inh inactive, hERG protect inactive, KCNQ1 inh inactive, KCNQ1 act inactive, KCNK9 block conf inactive, Kir2-1 spec inactive and HEK293 Tl ctr inactive.
For Nc1nc(C2CCOCC2)cs1 the results were KCNK3 block inactive, Kir21 inh inactive, KCNK9 inh inactive, hERG protect inactive, KCNQ1 inh inactive and KCNQ1 act inactive.
CC(=O)c1ccc(OCC(=O)Nc2c(C)nn(-c3ccccc3)c2C)cc1 was read as KCNK3 block inactive, Kir21 inh inactive, KCNK9 inh inactive, hERG protect inactive, KCNQ1 inh inactive and KCNQ1 act inactive.
`CCC1CCCCN1C(=O)CCCOc1ccccc1` (stereo not given) gave KCNK3 block inactive, Kir21 inh inactive, KCNK9 inh inactive, hERG protect inactive, KCNQ1 inh inactive and KCNQ1 act inactive.
CSc1nc(C(=O)N2CCCC(Nc3ccc(C)c(C)c3)C2)cs1 (stereo not given) was read as KCNK3 block inactive, Kir21 inh inactive, KCNK9 inh inactive, hERG protect inactive, KCNQ1 inh inactive, KCNQ1 act inactive, KCNK9 block conf inactive, Kir2-1 spec inactive and HEK293 Tl ctr inactive.

Compound activity from PubChem BioAssay.
